GASC1 inh = KDM4C (human) demethylase inhibition | Q9H3R0 | GST-KDM4C 2-372, H3K9me3 peptide, LANCE TR-FRET | hit rate 0.15% among 96,000 | inhibition, % at 12.5 µM | AID 720574;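 active = mean replicate inhibition above about 25%, with at least 55% of replicates also reaching it, limit read from the data, passing the limit was not always enough; inconclusive = only one of those two conditions met; inactive = neither condition met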
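Assay system: GST-GASC-1 enzyme fragment 2-372 | Amount: 10 nM enzyme | Medium: HEPES buffer, pH 7.5, plus ascorbate | Reagent: H3K9me3 peptide substrate, Fe(II), 2-oxoglutarate | Doses: Single-point compound screen | Incubation: 30 min demethylation and 1 h detection at room temperature | Measured by: LANCE TR-FRET, excitation 340 nm, emissions 618 and 671 nm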
Pf Dd2 inh = inhibitors of Plasmodium falciparum Dd2 growth | hit rate 2.3% among 94,000 | AID 1159554 | P. falciparum Dd2 growth, SYBR Green, 72 h; hits give low values | activity change, % at 10 µM; in the data active = activity change below about -80%; inconclusive = no clear call, values can overlap the other calls
IDH1 R132H inh = blocks human IDH1 R132H reductase activity. diaphorase/resazurin fluorescence, 60 min. hit rate 0.18% among 70,000. inhibition, % at 10 µM. O75874; in the data active = inhibition above about 34%; inconclusive = no clear call, values can overlap the other calls; inactive = below about 11%;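 note: 0% = DMSO and 100% = no enzyme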
Target sequence (O75874 whole entry R132H): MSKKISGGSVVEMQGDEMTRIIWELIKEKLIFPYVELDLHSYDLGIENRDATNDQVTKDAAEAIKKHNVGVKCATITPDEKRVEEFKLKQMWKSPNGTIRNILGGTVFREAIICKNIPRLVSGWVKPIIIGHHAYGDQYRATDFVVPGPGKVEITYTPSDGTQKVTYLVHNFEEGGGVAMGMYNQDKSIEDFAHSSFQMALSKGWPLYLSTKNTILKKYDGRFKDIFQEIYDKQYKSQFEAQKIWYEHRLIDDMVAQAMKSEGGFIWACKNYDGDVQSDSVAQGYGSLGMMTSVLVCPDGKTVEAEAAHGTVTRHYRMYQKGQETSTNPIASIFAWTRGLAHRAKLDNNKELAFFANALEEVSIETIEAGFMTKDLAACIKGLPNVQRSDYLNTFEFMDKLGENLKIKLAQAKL
T cruzi growth = T. cruzi proliferation inhibition. T. cruzi beta-gal in NIH3T3, GalScreen luminescence, 90 h. inhibition, % at 8.34 µM. hit rate 5.9% among 77,000;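 active = mean inhibition above about 93%, with at least 55% of replicates each passing it, limit read from the data, passing the limit was not always enough; inconclusive = only one of those two conditions holds; inactive = neither condition holds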
* = called active by the depositor; u = inconclusive; x = not tested or not shown; ! = not active in a repeat. Most compounds without a hit are left out; they make up all but 5.9% or so of the library.

SMILES | GASC1 inh | Pf Dd2 inh | IDH1 R132H inh | T cruzi growth
COc1ccc(S(=O)(=O)N(C)C[C@H]2OCCCC[C@@H](C)Oc3ccc(NC(=O)NC4CCCCC4)cc3C(=O)N([C@@H](C)CO)C[C@H]2C)cc1 | -2 | -61 | x | 93
CC1Oc2c3c(c4c(-c5ccccc5)cc(=O)oc4c2C(=O)C1C)OC(C)(C)C=C3 (configuration not stated) | x | x | 6 | x
C[C@H]1CN([C@@H](C)CO)C(=O)c2cccc(NC(=O)Nc3ccccc3)c2O[C@@H]1CN(C)Cc1ccc(Oc2ccccc2)cc1 | x | -40 | 1 | 81
COc1ccccc1C#Cc1ccc2c(c1)[C@@H]1NCC[C@@H]1[C@H](CO)N2 | 0 | -90* | x | x
O=C(Nc1cccc(F)c1)N1CC(=O)N2[C@H](C1)[C@@H](c1ccc(C#CC3CC3)cc1)[C@@H]2CO | 0 | -82* | x | x
Cc1ccc(S(=O)(=O)c2nc(-c3ccccc3F)oc2NCC2CCCO2)cc1 (configuration not stated) | x | x | -1 | x
Cc1cccc(-c2ccc([C@H]3[C@H]4CN(S(=O)(=O)c5cccc(C)c5)CCCCN4[C@H]3CO)cc2)c1 | 0 | -86* | x | 64
COCC#Cc1ccc2c(c1)O[C@H](CN(C)S(=O)(=O)c1ccc(F)cc1)[C@@H](C)CN([C@H](C)CO)S2(=O)=O | 1 | -30 | -6 | 75
COc1ccc2c3c(n(C)c2c1)[C@@H](CO)NCC31CN(Cc2ccc(-c3ccccn3)cc2)C1 | -1 | -89* | x | x
CCNC(=O)c1c(NC(=O)c2ccccc2[N+](=O)[O-])sc2c1CCCC2 | x | x | 0 | x
CCN1[C@@H]2c3ccc(-c4ccccc4OC)c(=O)n3C[C@@H]2[C@@H](CO)[C@@H]1C(=O)Nc1nccs1 | 1 | 6 | x | 87
COc1ccc(S(=O)(=O)N(C)CC(=O)Nc2cc(C(F)(F)F)ccc2Cl)cc1 | x | x | 0 | x
COC(=O)c1ccccc1NC(=O)C1=C(C)NC(=S)NC1c1ccc(OC2CCCC2)c(OC)c1 (configuration not stated) | x | x | 0 | x
COc1ccccc1-c1ccccc1[C@@H]1[C@@H](C#N)N(C(=O)C2CC2)[C@@H]1CO | 0 | -98* | x | x
CCC(=O)N1[C@@H]2c3ccc(/C=C/c4ccccc4)c(=O)n3C[C@H]1[C@H](CO)[C@H]2C(=O)N(C)C | -3 | 3 | x | 51
Cc1ccc(NC(=O)COc2ccc(Cl)cc2C)c([N+](=O)[O-])c1 | x | x | 0 | x
COc1ccccc1NC(=O)N(C)C[C@@H]1Oc2ncc(C#CC(C)C)cc2C(=O)N([C@@H](C)CO)C[C@H]1C | 7 | -82* | 1 | 51
O=C(C[C@H]1CC[C@@H]2[C@H](COC[C@@H](O)CN2Cc2ccc3c(c2)OCO3)O1)Nc1ccc(-c2ccccc2)cc1 | 2 | -32 | x | 89
COc1ccc(S(=O)(=O)Nc2ccc3c(c2)C(=O)N([C@@H](C)CO)C[C@@H](C)[C@H](CN(C)C(=O)Nc2ccccc2)OCCCC[C@@H](C)O3)cc1 | 1 | -44 | x | 111*
Cc1cc(C)cc(N(CC(=O)Nc2ccc(C(N)=O)cc2)S(C)(=O)=O)c1 | x | x | 0 | x
O=C(Cn1ncc2ccccc2c1=O)Nc1cccc([N+](=O)[O-])c1 | x | x | 0 | x
COc1cc(-c2nc3ccccc3s2)cc(Br)c1OCC(N)=O | x | x | 0 | x
COc1ccc(NC(=O)Nc2ccc3c(c2)C(=O)N([C@@H](C)CO)C[C@H](C)[C@@H](CN(C)S(=O)(=O)c2ccc(OC)cc2)OCCCC[C@@H](C)O3)cc1 | -1 | -57 | x | 42
Cc1ccc(S(=O)(=O)N(C)C[C@@H]2Oc3ncc(-c4ccncc4)cc3C(=O)N([C@@H](C)CO)C[C@H]2C)cc1 | 39* | -49 | 2 | 99
CC(C)(C)[S@@](=O)N1Cc2cc(C(=O)NCc3ccncc3)nc(-c3cccc(-c4ccncc4)c3)c2[C@H]1CCO | 0 | -35 | 0 | 32
SMILES | GASC1 inh | Pf Dd2 inh | IDH1 R132H inh | T cruzi growth
COc1ccccc1NC(=O)CNS(=O)(=O)c1ccc(C(C)(C)C)cc1 | x | x | 0 | x
O=C(NC[C@@H]1[C@H](c2ccccc2)[C@H](CO)N1C(=O)C1CC1)NC1CCCC1 | -1 | 11 | x | 36
COc1ccccc1S(=O)(=O)N(C)C[C@H]1OCc2ccccc2-c2c(n(C)c3ccccc23)C(=O)N([C@@H](C)CO)C[C@H]1C | 0 | -68 | -2 | 51
CN(C)C(=O)C[C@H]1C[C@@H]2c3cc(N(C)C)ccc3O[C@@H]2[C@@H](CO)O1 | 33* | 0 | -13 | -11
C[C@@H]1CN([C@H](C)CO)C(=O)c2cc(C#CCN(C)C)cnc2O[C@H]1CN(C)Cc1ccccc1 | x | -8 | -1 | -113
C[C@@H]1CCCCO[C@@H](CN(C)S(=O)(=O)c2cn(C)cn2)[C@H](C)CN([C@H](C)CO)C(=O)c2cc(NC(=O)Nc3ccc(C(F)(F)F)cc3)ccc2O1 | -2 | -88* | 0 | 31
C[C@@H]1CN([C@@H](C)CO)C(=O)Cc2cc(NC(=O)C3CCCCC3)ccc2O[C@H]1CN(C)Cc1ccncc1 | 1 | -24 | 46* | 62
CC(C)CC#Cc1ccc2c(c1)O[C@@H](CN(C)Cc1ccc3c(c1)OCO3)[C@H](C)CN([C@@H](C)CO)S2(=O)=O | x | -81* | -1 | 72
COc1ccc2c3c([nH]c2c1)[C@H](CO)N(S(C)(=O)=O)CC31CCN(C(=O)Nc2ccccc2)CC1 | x | -83* | x | x
O=C(Nc1cccc(C(F)(F)F)c1)c1cc([N+](=O)[O-])ccc1NCc1cccnc1 | x | x | 0 | x
COc1ccc2c3c(n(C)c2c1)[C@@H](CO)NCC31CN(C(=O)c2cccc(F)c2)C1 | 0 | -82* | x | x
CO[C@H]1CN(C)C(=O)c2ccc(NC(=O)C3CCCC3)cc2OC[C@H](C)N(C(C)=O)C[C@H]1C | 47* | x | 0 | x
C[C@@H]1CN([C@@H](C)CO)C(=O)Cc2cc(NC(=O)Nc3ccc4c(c3)OCO4)ccc2O[C@@H]1CN(C)CC1CC1 | 0 | -88* | 2 | -40
N#C[C@H]1[C@@H](c2ccc(C#CCC3CCCC3)cc2)[C@H](CO)N1C(=O)c1ccccn1 | -4 | -43 | x | 101*
O=C(CSc1nnc(-c2ccc([N+](=O)[O-])cc2)n1-c1ccccc1)Nc1ccccc1Cl | x | x | 0 | x
C[C@H]1CN([C@@H](C)CO)C(=O)c2c(c3ccccc3n2C)-c2ccccc2CO[C@@H]1CN(C)C(=O)c1ccccc1 | -2 | -56 | x | -22
CSc1ccccc1NC(=O)CN(c1ccc(Cl)cc1)S(C)(=O)=O | x | x | 0 | x
COc1ccc2c3c([nH]c2c1)[C@H](CO)N(Cc1cccc(F)c1)CC31CCN(C(C)=O)CC1 | 0 | -83* | x | x
COc1ccc2c3c([nH]c2c1)[C@H](CO)N(Cc1ccc(Cl)cc1)CC31CCN(Cc2nccs2)CC1 | -1 | -93* | x | x
COc1ccc(NC(=O)N2CCC3(CC2)CN(CC2CC2)[C@H](CO)c2c3c3ccc(OC)cc3n2C)cc1 | 0 | -85* | x | x
C[C@H](CO)N1C[C@H](C)[C@H](CN(C)C(=O)C2CC2)Oc2cc(C#Cc3ccccc3)ccc2S1(=O)=O | -3 | -92* | -1 | 89
C[C@@H]1CCCCO[C@@H](CN(C)S(=O)(=O)c2ccc(F)cc2)[C@H](C)CN([C@@H](C)CO)C(=O)c2cc(NC(=O)Nc3ccc4c(c3)OCO4)ccc2O1 | 0 | -19 | x | 24
OC[C@@H]1[C@@H](c2ccc(C#CC3(O)CCCC3)cc2)[C@@H]2CN(Cc3cccnc3)CCCCN12 | 1 | -9 | x | 85
CN(C)c1ccc2c(c1)[C@@H]1C[C@H](CC(=O)NCc3ccccc3)O[C@@H](CO)[C@@H]1O2 | 47* | -36 | -2 | 42
COc1ccc(CNC(=O)C[C@H]2C=C[C@@H](NS(=O)(=O)c3cccc(OC)c3)[C@@H](CO)O2)cc1 | 1 | -91* | x | x
